Reference: ChEMBL document CHEMBL1129574, “Synthesis, structure-activity relationships, and pharmacokinetic properties of dihydroorotate dehydrogenase inhibitors: 2-cyano-3-cyclopropyl-3-hydroxy-N-[3'-methyl-4'-(trifluoromethyl)phenyl ] propenamide and related compounds” (J Med Chem, 1996)
pIC50: −log10 of the molar value.

Experiments:
Mus musculus [1] = assay: In vivo ability to inhibit delayed type hypersensitivity in mouse at a concentration of 100 mg/kg; type: functional
Outline: (§1)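 Male CD-1 mice (25–30 g, n = 8-16) sensitized day 0 by s.c. 1 mg methylated BSA in saline/Freund's complete adjuvant; negative controls saline/FCA. Day 7 challenge: MBSA 0.1 mg into right hind footpad, saline in left. Oral dosing once daily days 4–6 plus twice on day 7 (1 h before, 6 h after challenge). Paw edema read 24 h post-challenge; Student's t-test.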

Rattus norvegicus [2] = assay: In vivo ability to inhibit delayed type hypersensitivity in rat at a concentration of 50 mg/kg; type: functional
Outline: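 Male CFHB rats (160-180 g, n=7-12) sensitized day 0 by tail-base s.c. FCA (0.4 mg M. tuberculosis in liquid paraffin); controls got incomplete adjuvant. Day 7 challenge: soluble M. tuberculosis extract 0.4 mg into right hind footpad, saline in left. Oral dosing once daily days 4-6 and twice day 7 (1 h before, 6 h after). Edema read at 24 h; Student's t-test.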

[3] = t1/2 in mouse plasma after oral dose (30/mg/Kg); type: ADME, organism-based
Outline: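 Male CD-1 mice (25–32 g, n=5/time point) gavaged orally 30 mg/kg (10 mL/kg). Blood by exsanguination under ether at 0, 1, 3, 6, 24, 48, 72 h, pooled per time point, heparinized; plasma stored −20 °C. Drug quantified by reversed-phase HPLC (ODS, pH 7 phosphate/acetonitrile 65:35, UV 300 nm) with internal standard and spiked-plasma calibration.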

[4] = biological target: Dihydroorotate dehydrogenase (quinone), mitochondrial (Rattus norvegicus, UniProt Q63707); assay: Inhibitory concentration tested against enzyme dihydroorotate dehydrogenase in rat
[5] = biological target: Dihydroorotate dehydrogenase (quinone), mitochondrial (Mus musculus, UniProt O35435); assay: Inhibitory concentration tested on enzyme dihydroorotate dehydrogenase in mouse
[6] = t1/2 in rat plasma after oral dose (10 mg/kg); type: ADME, organism-based
Outline: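 Male Wistar CFHB rats (190–220 g, n=3/time point) given 10 mg/kg orally by gavage (10 mL/kg). Cardiac-puncture blood under ether at 0, 1, 3, 6, 24, 48, 72 h, individual heparinized samples; plasma kept at −20 °C. Levels by HPLC (ODS column, 0.1 M pH 7 phosphate 65%/acetonitrile 35%, UV 300 nm), internal standard, peak-area calibration from spiked blank plasma.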

Mus musculus [7] = assay: In vivo for its ability to inhibit delayed type hypersensitivity in mouse following 30 mg/kg administration.; type: functional; outline: as §1
Rattus norvegicus [8] = assay: In vivo for its ability to inhibit delayed type hypersensitivity in rat following 10 mg/kg administration.

Sequence of Dihydroorotate dehydrogenase (quinone), mitochondrial (Rattus norvegicus, UniProt Q63707) (Q63707 whole entry): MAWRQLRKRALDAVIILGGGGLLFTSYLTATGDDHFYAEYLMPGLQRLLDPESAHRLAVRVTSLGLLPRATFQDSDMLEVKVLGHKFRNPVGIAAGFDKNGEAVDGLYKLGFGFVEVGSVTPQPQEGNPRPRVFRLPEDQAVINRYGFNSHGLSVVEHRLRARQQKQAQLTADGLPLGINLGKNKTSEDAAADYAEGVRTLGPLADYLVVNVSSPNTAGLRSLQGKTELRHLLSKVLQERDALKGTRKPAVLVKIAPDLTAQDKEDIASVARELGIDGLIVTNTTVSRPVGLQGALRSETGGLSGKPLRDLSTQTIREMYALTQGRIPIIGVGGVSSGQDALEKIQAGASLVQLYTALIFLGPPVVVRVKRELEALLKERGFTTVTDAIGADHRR
Sequence of Dihydroorotate dehydrogenase (quinone), mitochondrial (Mus musculus, UniProt O35435) (O35435 whole entry): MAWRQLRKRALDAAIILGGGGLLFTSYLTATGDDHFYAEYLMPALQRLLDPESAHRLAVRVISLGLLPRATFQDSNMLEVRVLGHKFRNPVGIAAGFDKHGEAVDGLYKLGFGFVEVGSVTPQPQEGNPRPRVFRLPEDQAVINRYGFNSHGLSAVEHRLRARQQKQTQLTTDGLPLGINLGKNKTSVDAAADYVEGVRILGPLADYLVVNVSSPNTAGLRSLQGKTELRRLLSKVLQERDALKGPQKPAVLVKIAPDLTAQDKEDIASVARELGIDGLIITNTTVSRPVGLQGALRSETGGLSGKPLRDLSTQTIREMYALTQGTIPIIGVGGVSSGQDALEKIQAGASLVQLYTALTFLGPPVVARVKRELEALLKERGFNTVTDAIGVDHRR

SMILES | inhibition in vivo at 100 mg/kg (Mus musculus [1]) | inhibition in vivo at 50 mg/kg (Rattus norvegicus [2]) | half-life [3] | pIC50 [4] | pIC50 [5] | half-life [6] | inhibition in vivo at 30 mg/kg (Mus musculus [7]) | inhibition in vivo at 10 mg/kg (Rattus norvegicus [8])
Cc1cc(NC(=O)/C(C#N)=C(\O)C2CC2)ccc1Br | 86% | 66% | 2 h | 7.30 | 7.20 | 4 h |  | 
CN1CCCC1/C(O)=C(\C#N)C(=O)Nc1ccc(C(F)(F)F)cc1 (configuration not stated) | 10% | 23% |  | < 4.00 | < 4.00 |  |  | 
N#C/C(C(=O)Nc1ccc(-c2ccccc2)cc1)=C(/O)C1CC1 | 33% | 70% |  | 5.83 |  |  |  | 
N#C/C(C(=O)Nc1ccc(C#Cc2ccc(Cl)cc2)cc1)=C(/O)C1CC1 |  |  | 68 h |  | 5.30 | 84 h | 61% | 61%
N#C/C(C(=O)Nc1ccc(/C=C/c2ccc(Cl)cc2)cc1)=C(/O)C1CC1 | 69% | 46% | 43 h |  | 4.90 | > 30 h |  | 
Cc1cc(NC(=O)/C(C#N)=C(\O)C2CC2)ccc1Cl |  |  | 8 h | 7.48 | 7.40 | 2 h | 41% | 42%
Cc1ccc(NC(=O)/C(C#N)=C(\O)C2CC2)cc1Cl | 43% | 31% |  | 7.10 | 6.55 |  |  | 
N#C/C(C(=O)Nc1ccc(N)cc1)=C(/O)C1CC1 | 32% | 1% |  | 4.66 | 4.50 |  |  | 
N#C/C(C(=O)Nc1ccc(Oc2ccc(C(F)(F)F)cc2)cc1)=C(/O)C1CC1 |  |  |  | 5.45 | 5.82 |  | -17% | 39%
COC(=O)c1ccc(NC(=O)/C(C#N)=C(\O)C2CC2)cc1 | 34% | 59% |  |  | 5.95 |  |  | 
N#C/C(C(=O)Nc1ccc(Oc2ccccc2)cc1)=C(/O)C1CC1 | 9% | 6% |  | 6.54 |  |  |  | 
N#C/C(C(=O)Nc1ccc(C(F)(F)F)cc1)=C(/O)C1CCC1 | 4% | 1% |  | 6.55 | 6.68 |  |  | 
N#C/C(C(=O)Nc1ccc(C(F)(F)F)cc1)=C(/O)C1CCCO1 (configuration not stated) | 29% | 11% |  | 4.35 | 5.10 |  |  | 
Cc1oncc1C(=O)Nc1ccc(C(F)(F)F)cc1 [LEFLUNOMIDE] |  |  |  | 8.05 | 7.52 |  | 84% | 78%
N#C/C(C(=O)Nc1ccc(Oc2ccc(Cl)cc2)cc1)=C(/O)C1CC1 |  |  | 21 h | 5.82 | 6.08 | 39 h | 63% | 31%
N#C/C(C(=O)Nc1ccncc1)=C(/O)C1CC1 | 22% | 17% |  | 4.93 | 5.05 |  |  | 
CC(=O)c1ccc(NC(=O)/C(C#N)=C(\O)C2CC2)cc1 | 32% |  | 4 h | 7.17 | 5.42 | 6 h |  | 59%
Cc1cc(Cl)ccc1NC(=O)/C(C#N)=C(\O)C1CC1 |  |  |  | 5.90 | 5.43 |  | 54% | 30%

SMILES | inhibition in vivo at 100 mg/kg (Mus musculus [1]) | inhibition in vivo at 50 mg/kg (Rattus norvegicus [2]) | half-life [3] | pIC50 [4] | pIC50 [5] | half-life [6] | inhibition in vivo at 30 mg/kg (Mus musculus [7]) | inhibition in vivo at 10 mg/kg (Rattus norvegicus [8])
COc1ccc(NC(=O)/C(C#N)=C(\O)C2CC2)cc1 | 9% | 57% |  | 6.73 | 5.43 |  |  | 
N#C/C(C(=O)Nc1ccc(-c2ncco2)cc1)=C(/O)C1CC1 | 17% | 42% |  | 5.37 | 4.70 |  |  | 
N#C/C(C(=O)Nc1ccc(C=Cc2ccc(Cl)cc2)cc1)=C(/O)C1CC1 | 19% | 52% |  |  | 7.66 |  |  | 
N#C/C(C(=O)Nc1ccc(-c2ccc(F)cc2)cc1)=C(/O)C1CC1 |  |  |  | 5.67 | 5.07 |  | 53% | 79%
N#C/C(C(=O)Nc1ccc(C(F)(F)F)cc1)=C(/O)C1CCCC1 | 58% | 19% |  | 4.50 | 4.55 |  |  | 
N#C/C(C(=O)Nc1ccc(Cl)nc1)=C(/O)C1CC1 |  | 71% |  |  | 5.75 |  | 9% | 
N#C/C(C(=O)Nc1ccc(-c2cccs2)cc1)=C(/O)C1CC1 |  |  |  | 6.20 | 5.60 |  |  | 34%
N#C/C(C(=O)Nc1ccc(-c2ccco2)cc1)=C(/O)C1CC1 | -13% | 58% |  |  | 5.23 |  |  | 
N#C/C(C(=O)Nc1ccc(C(F)(F)F)cc1)=C(/O)C1CCOC1 (configuration not stated) | 29% | 14% |  | 4.75 | 4.93 |  |  | 
N#C/C(C(=O)Nc1ccc(Br)cn1)=C(/O)C1CC1 |  |  | 7 h | 7.43 |  | 13 h | 4% | 66%
N#C/C(C(=O)Nc1ccc(C(N)=O)cc1)=C(/O)C1CC1 | -18% | 20% |  | 4.85 | < 4.00 |  |  | 
N#C/C(C(=O)Nc1ccc(-c2nc(C(F)(F)F)cs2)cc1)=C(/O)C1CC1 |  |  |  | 5.52 | 4.30 |  |  | 30%
N#C/C(C(=O)Nc1ccc(C(F)(F)F)cc1)=C(/O)C1CCCN1 (configuration not stated) | -4% | -16% |  | < 4.00 | < 4.00 |  |  | 
N#C/C(C(=O)Nc1ccc(O)cc1)=C(/O)C1CC1 | -11% | 37% |  | 5.10 | < 4.00 |  |  | 
N#C/C(C(=O)Nc1ccc(C(=O)O)cc1)=C(/O)C1CC1 | -6% | 39% |  | 5.83 | 5.43 |  |  | 
CN(C(=O)c1ccc(NC(=O)/C(C#N)=C(\O)C2CC2)cc1)c1ccc(Cl)cc1 | -8% | 22% |  | 4.72 | 5.65 |  |  | 
N#C/C(C(=O)Nc1ccc(C(=O)c2ccc(Cl)cc2)cc1)=C(/O)C1CC1 |  |  |  | 6.23 | 6.25 |  | 4% | -19%
N#C/C(C(=O)Nc1ccc(Cl)cn1)=C(/O)C1CC1 | 48% | 64% |  | 7.12 | 6.70 |  |  | 
